Drawing on ChEMBL document CHEMBL3091443, “Synthesis of novel 7-substituted pyrido[2',3':4,5]furo[3,2-d]pyrimidin-4-amines and their N-aryl analogues and evaluation of their inhibitory activity against Ser/Thr kinases” (Bioorg Med Chem Lett, 2013), this text covers IC50 for 26 molecules.

pIC50: −log10 of the molar value.

Test [1] deals with Glycogen synthase kinase-3 (Sus scrofa, UniProt B2LUN4+I6LNT8). As to the kind of experiment: Inhibition of pig brain GSK3alpha/beta using YRRAAVPPSPSLSRHSSPHQpSEDEEE as substrate after 30 mins by scintillation counting analysis. In a few lines:
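Screened first at 10 μM final; compounds giving under 50% inhibition at that level were recorded as IC50 >10 μM. Kinase activity was assayed in triplicate, and IC50 values are reported in μM.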

Test [2] deals with Dual specificity tyrosine-phosphorylation-regulated kinase 1A (Rattus norvegicus, UniProt Q63470). The test can be described thus: Inhibition of rat recombinant GST-tagged DYRK1A expressed in Escherichia coli using KKISGRLSPIMTEQ as substrate after 30 mins by scintillation counting analysis. A digest of the protocol:
(§1)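 Compounds were screened first at 10 µM final; those giving under 50% inhibition were scored as IC50 >10 µM, and the rest were taken to IC50 determination (µM). Kinase activities were assayed in triplicate, with standard deviation of single data points typically below 10%. Assay procedures are cited to earlier reports.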

The target of test [3] is Dual specificity protein kinase CLK1 (Homo sapiens, UniProt P49759). The test can be described thus: Inhibition of human recombinant GST-tagged CLK1 expressed in Escherichia coli using GRSRSRSRSRSR as substrate. A digest of the protocol:
as §1

Test [4] is described as follows: Inhibition of pig brain CK1delta/epsilon using RRKHAAIGpSAYSITA as substrate after 30 mins by scintillation counting analysis. The arrangement: species or system Sus scrofa. In a few lines:
as §1

Test [5] deals with Cyclin-dependent kinase 5/CDK5 activator 1 (Homo sapiens, UniProt Q00535). As to the kind of experiment: Inhibition of human recombinant CDK5/p25 using [gamma-33P]ATP as substrate after 30 mins by scintillation counting analysis. It is filed as protein-complex assay. A digest of the protocol:
as §1

Sequence of Dual specificity protein kinase CLK1 (P49759 whole entry): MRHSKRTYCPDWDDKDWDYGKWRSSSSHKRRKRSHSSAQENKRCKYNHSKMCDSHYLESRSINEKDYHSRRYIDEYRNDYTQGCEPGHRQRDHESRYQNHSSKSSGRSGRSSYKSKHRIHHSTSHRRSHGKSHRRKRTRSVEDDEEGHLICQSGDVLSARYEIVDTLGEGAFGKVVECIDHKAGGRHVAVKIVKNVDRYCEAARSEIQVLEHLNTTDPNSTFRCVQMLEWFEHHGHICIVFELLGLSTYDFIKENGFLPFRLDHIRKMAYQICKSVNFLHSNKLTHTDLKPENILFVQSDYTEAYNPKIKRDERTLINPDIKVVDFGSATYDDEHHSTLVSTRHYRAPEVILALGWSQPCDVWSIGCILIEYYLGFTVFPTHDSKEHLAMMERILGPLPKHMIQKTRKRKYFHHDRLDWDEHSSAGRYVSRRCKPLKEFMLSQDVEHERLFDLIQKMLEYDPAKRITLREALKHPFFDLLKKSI
Sequence of Cyclin-dependent kinase 5/CDK5 activator 1 (Q00535 whole entry): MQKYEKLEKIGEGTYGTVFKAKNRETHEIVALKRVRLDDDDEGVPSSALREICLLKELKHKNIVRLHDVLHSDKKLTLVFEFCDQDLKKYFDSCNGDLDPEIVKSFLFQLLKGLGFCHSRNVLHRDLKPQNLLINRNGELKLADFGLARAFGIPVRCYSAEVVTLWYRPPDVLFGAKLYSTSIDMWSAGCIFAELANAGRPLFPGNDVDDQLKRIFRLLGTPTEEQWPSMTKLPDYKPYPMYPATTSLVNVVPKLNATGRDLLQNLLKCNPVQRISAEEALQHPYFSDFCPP
Sequence of Cyclin-dependent kinase 5/CDK5 activator 1 (Q15078 whole entry, further chain): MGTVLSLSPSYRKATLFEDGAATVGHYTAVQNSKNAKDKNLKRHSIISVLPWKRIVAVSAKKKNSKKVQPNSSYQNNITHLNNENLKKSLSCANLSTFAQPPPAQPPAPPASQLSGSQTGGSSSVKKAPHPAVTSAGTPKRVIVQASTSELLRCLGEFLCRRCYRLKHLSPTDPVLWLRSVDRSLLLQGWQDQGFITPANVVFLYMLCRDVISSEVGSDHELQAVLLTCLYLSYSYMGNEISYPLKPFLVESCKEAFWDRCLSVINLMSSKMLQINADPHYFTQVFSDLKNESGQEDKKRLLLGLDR

One may read the IC50 as the concentration needed to halve the response being measured. Lower therefore signals greater potency. As a reminder, the pIC50 is −log10 of the IC50, conventionally taken in molar units. For the molecule `c1nc(Nc2ccc3c(c2)OCO3)c2oc3cc(-c4ccc5c(c4)OCO5)cnc3c2n1`, in test [1], the IC50 was above 10 µM. Moreover, the pIC50 in test [2], in test [3], in test [4] and in test [5] was below 5.00 each time.
For `Nc1ncnc2c1oc1cc(-c3cccc(Cl)c3)cnc12`, the half-inhibitory concentration (IC50) in test [1] is above 10 µM. The pIC50 in test [2] is below 5.00; in test [3] it was 6.00; in test [4], below 5.00; in test [5], below 5.00.
Take `Nc1ncnc2c1oc1cc(-c3ccc(Cl)c(Cl)c3)cnc12`: the IC50 in test [1] was above 10 µM. Moreover, the pIC50 in test [2], in test [3], in test [4] and in test [5] was below 5.00 in each case.
For the molecule `Nc1ncnc2c1oc1cc(-c3ccc(Cl)cc3Cl)cnc12`, the IC50 in test [1] is above 10 µM. The pIC50 in test [2] was 6.22; in test [3], 7.31; in test [4], below 5.00; in test [5] it was below 5.00.
Molecule `Nc1ncnc2c1oc1cc(-c3ccc4c(c3)OCO4)cnc12` came in with an IC50 in test [1] above 10 µM. The pIC50 in test [2] is 5.64; in test [3], 6.49; in test [4], below 5.00; in test [5] it was below 5.00.
`c1ccc(Nc2ncnc3c2oc2cc(-c4ccc5c(c4)OCO5)cnc23)cc1` yielded an IC50 in test [1] above 10 µM. Moreover, the pIC50 in test [2], in test [3], in test [4] and in test [5] was below 5.00 throughout.
`Cc1ccc(Nc2ncnc3c2oc2cc(-c4ccc5c(c4)OCO5)cnc23)cc1` came in with an IC50 in test [1] above 10 µM. In addition, the pIC50 in test [2], in test [3], in test [4] and in test [5] was below 5.00 in each case.
In test [1], `COc1ccc(Nc2ncnc3c2oc2cc(-c4ccc5c(c4)OCO5)cnc23)cc1` showed an IC50 above 10 µM. In addition, the pIC50 in test [2], in test [3], in test [4] and in test [5] was below 5.00 each time.
Regarding `COc1ccc(Nc2ncnc3c2oc2cc(-c4ccc5c(c4)OCO5)cnc23)cc1OC`, the IC50 in test [1] is above 10 µM. For the same molecule, the pIC50 in test [2], in test [3], in test [4] and in test [5] was below 5.00 in each case.
`COc1cc(Nc2ncnc3c2oc2cc(-c4ccc5c(c4)OCO5)cnc23)cc(OC)c1OC` yielded an IC50 in test [1] above 10 µM. Further, the pIC50 in test [2], in test [3], in test [4] and in test [5] was below 5.00 in each case.
The molecule `Clc1ccc(Nc2ncnc3c2oc2cc(-c4ccc5c(c4)OCO5)cnc23)cc1Cl` displayed an IC50 in test [1] above 10 µM. The negative logarithm of the IC50 (pIC50) in test [2], in test [3], in test [4] and in test [5] was below 5.00 throughout.
The molecule `Clc1ccc(Nc2ncnc3c2oc2cc(-c4ccc5c(c4)OCO5)cnc23)cc1` gave an IC50 in test [1] above 10 µM. The pIC50 in test [2], in test [3], in test [4] and in test [5] was below 5.00 throughout.
In test [1], `Fc1ccc(Nc2ncnc3c2oc2cc(-c4ccc5c(c4)OCO5)cnc23)cc1Cl` displayed an IC50 above 10 µM. Also, the pIC50 in test [2], in test [3], in test [4] and in test [5] was below 5.00 each time.
Regarding `Nc1ncnc2c1oc1cccnc12`, the IC50 in test [1] was above 10 µM. For the same molecule, the pIC50 in test [2], in test [3], in test [4] and in test [5] was below 5.00 each time.
With `c1ccc(Nc2ncnc3c2oc2cccnc23)cc1`, in test [1], the IC50 was above 10 µM. In addition, the pIC50 in test [2], in test [3], in test [4] and in test [5] was below 5.00 each time.
Take `COc1ccc(Nc2ncnc3c2oc2cccnc23)cc1`: the IC50 in test [1] was above 10 µM. Besides, the pIC50 in test [2], in test [3], in test [4] and in test [5] was below 5.00 in each case.
The molecule `COc1ccc(Nc2ncnc3c2oc2cccnc23)cc1OC` displayed an IC50 in test [1] above 10 µM. Moreover, the pIC50 in test [2], in test [3], in test [4] and in test [5] was below 5.00 in each case.
On to `COc1cc(Nc2ncnc3c2oc2cccnc23)cc(OC)c1`, for which the IC50 in test [1] is above 10 µM. Also, the pIC50 in test [2], in test [3], in test [4] and in test [5] was below 5.00 throughout.
In turn, `COc1cc(Nc2ncnc3c2oc2cccnc23)cc(OC)c1OC` returned an IC50 in test [1] above 10 µM. Also, the pIC50 in test [2], in test [3], in test [4] and in test [5] was below 5.00 each time.
As to `c1cnc2c(c1)oc1c(Nc3ccc4c(c3)OCO4)ncnc12`, the IC50 in test [1] was above 10 µM. The negative logarithm of the IC50 (pIC50) in test [2], in test [3], in test [4] and in test [5] was below 5.00 in each case.
With `C1=COc2cc(Nc3ncnc4c3oc3cccnc34)ccc2O1`, the IC50 in test [1] was above 10 µM. Further, the pIC50 in test [2], in test [3], in test [4] and in test [5] was below 5.00 throughout.
`Fc1ccc(Nc2ncnc3c2oc2cccnc23)cc1Cl`: in test [1], the IC50 was above 10 µM. For the same molecule, the pIC50 in test [2], in test [3], in test [4] and in test [5] was below 5.00 in each case.
`Fc1cc(Br)ccc1Nc1ncnc2c1oc1cccnc12` yielded an IC50 in test [1] above 10 µM. Also, the pIC50 in test [2], in test [3], in test [4] and in test [5] was below 5.00 each time.
In the case of `Nc1ncnc2c1oc1cc(-c3ccccc3)cnc12`, the IC50 in test [1] is above 10 µM. The pIC50 in test [2] was 5.51; in test [3], 6.16; in test [4] it was below 5.00; in test [5] it was below 5.00.
Turning to `Cc1ccc(-c2cnc3c(c2)oc2c(N)ncnc23)cc1`, the IC50 in test [1] is above 10 µM. In addition, the pIC50 in test [2] is 5.36; in test [3], 6.21; in test [4] it was below 5.00; in test [5], below 5.00.
`COc1ccc(-c2cnc3c(c2)oc2c(N)ncnc23)cc1` had an IC50 in test [1] above 10 µM. Also, the pIC50 in test [2], in test [3], in test [4] and in test [5] was below 5.00 in each case.
